Consider one molecule from PMC7396739 (Drug Design, Development and Therapy, 2020).

The nature of series [1]: Crystallization inhibition of excipients. To be noted: after 5 min. In kind it is physicochemical. The procedure, abridged: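 Supersaturated stock (27 mg test compound in 5 mL 95% ethanol) added rapidly to 900 mL water, here with no excipient (control), at 37°C and 50 r/min. 5 mL samples were taken at 5–240 min and replaced with drug-free medium. Samples were filtered (0.22 µm) and assayed by HPLC (C18, acetonitrile-water 84:16, 1 mL/min, 203 nm). Run in triplicate.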

Series [2] can be described thus: Determination of saturated solubility of ASDs in distilled water. In kind it is physicochemical. To be noted: 37±0.5°C, 48 h, drug:Soluplus 1:10 w/w, Figure 5A. The procedure, abridged: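 Solid dispersions were made by co-precipitation from anhydrous ethanol, freeze-drying from 2% ethanol (−40°C 8 h, then −45°C 24 h), or microwave (700 W, 10 min) with liquid-nitrogen quench. Products were ground and sieved (60 mesh). Excess material was shaken in 5 mL water, then filtered (0.45 µm). Concentration was measured by HPLC (C18, acetonitrile-water 84:16, 203 nm).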

For series [3] the following is noted: rats; cited from earlier work.

On to `C[C@@H]1CC[C@@]2(OC1)O[C@H]1C[C@H]3[C@@H]4CC=C5C[C@@H](O)CC[C@]5(C)[C@H]4CC[C@]3(C)[C@H]1[C@@H]2C` [Dio, diosgenin], for which, in series [1], the “concentration of Dio in dissolution medium without excipient” value is listed as “lower than the detection limit”. The solubility entry in series [2] is “lower than the detection limit”. Also, the absolute bioavailability result in series [3] was “about 7%”.
